From PubChem
The full list was thinned out, with hits kept by preference.
Lung fibro prol: blocks proliferation of human lung fibroblasts; LL 47 human lung fibroblast viability, ATP luminescence; active compounds read low; AID 719; viability, % at 10 µM; hit rate 1.1% among 85,000;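 active means viability at or below 50% in the single dose screen; inactive means viability above 50%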;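 further: compound exposure lasted 72 h before the ATP readout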
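Benchmarks: Cell-only wells, no compound | Test system: LL 47 human lung fibroblasts, passage 12 or lower | Input: 1,150 cells/well | Measured by: CellTiter-Glo luminescence measuring cellular ATP | Medium: IMEM, 15% FBS supplement | Schedule: Overnight attachment after seeding, then 72 h compound exposure at 37 °C | Doses: Compound addition at 0.1% DMSO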
Pyk2 oligo antag: antagonists of human Pyk2 oligomerization; Q293 cells, Pyk2 FERM NanoBiT luminescence; active compounds read low; hit rate 0.83% among 99,000; z-score (the deposit names both 25 µM and 10 µM); Q14289;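 active means Z-score of -3 or lower, scaled per plate to the spread of control and sample wells; inactive means z-score above -3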;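 further: negative z-score means lost luminescence so less FERM oligomerization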
Target sequence (Q14289 whole entry, looked up): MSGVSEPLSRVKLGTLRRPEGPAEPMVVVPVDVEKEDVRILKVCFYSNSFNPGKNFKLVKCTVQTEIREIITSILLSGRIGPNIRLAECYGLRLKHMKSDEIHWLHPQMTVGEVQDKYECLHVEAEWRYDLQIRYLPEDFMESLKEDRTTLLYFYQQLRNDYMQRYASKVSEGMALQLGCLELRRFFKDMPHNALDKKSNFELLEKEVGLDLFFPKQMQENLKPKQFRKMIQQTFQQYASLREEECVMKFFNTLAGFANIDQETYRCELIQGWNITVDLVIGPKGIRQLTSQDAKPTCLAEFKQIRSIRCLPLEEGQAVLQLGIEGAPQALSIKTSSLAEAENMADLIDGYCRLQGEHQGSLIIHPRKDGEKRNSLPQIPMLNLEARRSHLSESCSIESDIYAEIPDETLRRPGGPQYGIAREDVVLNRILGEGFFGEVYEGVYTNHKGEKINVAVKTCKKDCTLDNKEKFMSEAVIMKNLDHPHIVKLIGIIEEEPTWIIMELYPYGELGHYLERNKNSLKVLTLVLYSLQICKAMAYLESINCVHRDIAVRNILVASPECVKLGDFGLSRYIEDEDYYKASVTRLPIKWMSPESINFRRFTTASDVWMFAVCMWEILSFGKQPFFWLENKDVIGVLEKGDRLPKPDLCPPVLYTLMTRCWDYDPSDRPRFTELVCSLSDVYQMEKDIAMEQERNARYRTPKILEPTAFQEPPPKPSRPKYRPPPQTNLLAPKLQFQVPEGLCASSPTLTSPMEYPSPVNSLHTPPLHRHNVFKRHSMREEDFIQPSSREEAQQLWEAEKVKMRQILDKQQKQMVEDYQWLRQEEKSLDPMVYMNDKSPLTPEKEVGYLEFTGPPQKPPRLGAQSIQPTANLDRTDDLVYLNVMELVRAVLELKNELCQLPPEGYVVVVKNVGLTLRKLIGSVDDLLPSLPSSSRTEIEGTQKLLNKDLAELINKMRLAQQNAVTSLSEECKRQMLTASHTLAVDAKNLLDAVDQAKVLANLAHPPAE
H69AR growth 86K: growth inhibitors of human H69AR lung tumor cells; hit rate 6% among 85,000; AID 598; H69AR lung tumor viability, ATP luminescence, 72 h; active compounds read low; viability, % at 10 µM;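 active means viability at or below 40%; inactive means viability above 40%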;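 further: multidrug resistant small cell line overexpressing MRP-1 efflux transporter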
HUVEC inhibit: blocks proliferation of human endothelial cells | HUVEC proliferation, CellTiter-Glo luminescence, 72 h; active compounds read low | viability, % at 10 µM (by protocol) | hit rate 1.1% among 86,000 | AID 648;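 active means viability at or below 30%; inactive means viability above 30%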
bCat KO growth: beta-catenin-lacking colon tumor cell growth suppression; HCT116 beta-catenin knockout viability, CellTiter-Glo, 60 h; active compounds read low; viability, % at 10 µM; hit rate 1.5% among 140,000;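 active means viability at or under a set limit, the compound median less 4 SD, cut at about 6% in these data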
HCT116 PTEN-null: growth suppressors of cells with PTEN tumor suppressor deletion. viability, % at 10 µM. HCT116 PTEN-null viability, CellTiter-Glo, 60 h; active compounds read low. hit rate 1.2% among 140,000;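 active means viability at or below a set limit, 4 SD under the median of all tested compounds, cut at about 3.7% in these data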;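 further: PTEN knockout HCT116 line with beta catenin targeted HCT116 as companion control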
Hits are given with their value.

`COc1nnc(-c2ccccc2)s1` gave bCat KO growth inactive and HCT116 PTEN-null inactive.
For COCCNC(=O)CSc1nc(-c2ccccc2)cs1 the results were Lung fibro prol inactive, Pyk2 oligo antag inactive, H69AR growth 86K inactive, HUVEC inhibit inactive, bCat KO growth inactive and HCT116 PTEN-null inactive.
Screening CC1(C)OC(=O)N(c2ccccc2)C12C=Cc1cc(Br)ccc1O2 (stereo not given) returned Lung fibro prol inactive, Pyk2 oligo antag inactive, H69AR growth 86K 18, HUVEC inhibit inactive, bCat KO growth inactive and HCT116 PTEN-null inactive.
`CC(C)CC(=O)Nc1cccc(NC(=O)CC(C)C)n1` gave bCat KO growth inactive and HCT116 PTEN-null inactive.
Cc1csc(NC(=O)c2c(O)c3cccc4c3n(c2=O)CCC4)n1 was read as Lung fibro prol inactive, H69AR growth 86K 36 and HUVEC inhibit inactive.
For CCOc1cc(-c2cc(-c3ccc(C)cc3)nc(N)c2C#N)ccc1O the results were Lung fibro prol inactive, Pyk2 oligo antag -3.77, H69AR growth 86K 6.9, HUVEC inhibit inactive, bCat KO growth inactive and HCT116 PTEN-null inactive.
Cc1ccc(-n2c(SCC(=O)NCc3ccco3)nc3sc(C)c(C)c3c2=O)cc1 was read as Lung fibro prol inactive, Pyk2 oligo antag inactive, H69AR growth 86K 36, HUVEC inhibit inactive, bCat KO growth inactive and HCT116 PTEN-null inactive.
Screening CCCCCCCCCCCCCCCC[n+]1cccc2ccccc21 returned bCat KO growth 1.4 and HCT116 PTEN-null 1.7.
COc1cc(/C=C2\CC/C(=C\c3cc(OC)c(O)c(OC)c3)C2=O)cc(OC)c1O was read as bCat KO growth 2.1 and HCT116 PTEN-null 2.5.
`CC1CCN(C2=NC(=O)/C(=C/c3cn(-c4ccccc4)nc3-c3cccc(S(=O)(=O)N(C)C)c3)S2)CC1` gave Pyk2 oligo antag inactive, bCat KO growth inactive and HCT116 PTEN-null inactive.
`Cc1cc(C)n(-c2nc3c(c(=O)n(Cc4ccc(Cl)c(Cl)c4)c(=O)n3C)n2C)n1` gave Lung fibro prol inactive, H69AR growth 86K 38 and HUVEC inhibit inactive.
For COc1ccc(Nc2cnn(-c3nc4ccccc4s3)c(=O)c2Cl)cc1 the results were bCat KO growth 5.1 and HCT116 PTEN-null inactive.
Screening O=C(Nc1ccccc1C(=O)O)c1cccc(F)c1 returned Lung fibro prol inactive, Pyk2 oligo antag inactive, H69AR growth 86K inactive and HUVEC inhibit inactive.
For CCC(C)[C@H](NC(=O)N1CCN(C)CC1)C(=O)OC (stereo not given in full) the results were bCat KO growth inactive and HCT116 PTEN-null inactive.
O=C(CSc1nnc(-c2ccccc2)c(-c2ccccc2)n1)NCc1ccco1 was read as Lung fibro prol inactive, Pyk2 oligo antag inactive, H69AR growth 86K 20, HUVEC inhibit inactive, bCat KO growth inactive and HCT116 PTEN-null inactive.
`CCOC(=O)c1c(NC(=O)c2ccc(C)cc2)sc2c1CC(C)(C)OC2` gave Lung fibro prol inactive, Pyk2 oligo antag inactive, H69AR growth 86K inactive, HUVEC inhibit inactive, bCat KO growth inactive and HCT116 PTEN-null inactive.
`CNc1sc(C(=O)c2ccc(F)cc2)c(N)c1-c1nc2ccccc2s1` gave Lung fibro prol inactive, Pyk2 oligo antag inactive, H69AR growth 86K 5.7, HUVEC inhibit 25, bCat KO growth inactive and HCT116 PTEN-null inactive.
For CCCCOCCCNc1ncnc2c1[nH]c1ccccc12 the results were Lung fibro prol inactive, Pyk2 oligo antag inactive, H69AR growth 86K 39, HUVEC inhibit inactive, bCat KO growth inactive and HCT116 PTEN-null inactive.
`Cc1cc(-n2nc(C)cc2C)n2nc(C)c(-c3ccc(Cl)cc3)c2n1` gave Lung fibro prol 46, Pyk2 oligo antag inactive, H69AR growth 86K inactive, HUVEC inhibit inactive, bCat KO growth inactive and HCT116 PTEN-null inactive.
Screening CCCCCn1c(=S)[nH]c2ncccc2c1=O returned Lung fibro prol inactive, Pyk2 oligo antag inactive, H69AR growth 86K inactive, HUVEC inhibit inactive, bCat KO growth inactive and HCT116 PTEN-null inactive.
`CC(C)OC(=O)c1nn2c(C(F)(F)F)cc(-c3ccc(Br)o3)nc2c1Br` gave Lung fibro prol inactive, Pyk2 oligo antag inactive, H69AR growth 86K 35, HUVEC inhibit inactive, bCat KO growth inactive and HCT116 PTEN-null inactive.
For COc1cc(/C=N/NC(=O)c2cccnc2)ccc1OS(=O)(=O)c1cc(C)ccc1C the results were bCat KO growth inactive and HCT116 PTEN-null inactive.
Screening CC(CNC(=O)C(C)(C)C)NC(=O)C(C)(C)C (stereo not given) returned bCat KO growth inactive and HCT116 PTEN-null inactive.
O=[N+]([O-])c1ccc(NC(=S)NCCc2ccccc2)cc1 was read as bCat KO growth inactive and HCT116 PTEN-null inactive.
CCN(CC)S(=O)(=O)c1ccc(C)c(NC(=O)CSc2ncc(C(F)(F)F)cc2Cl)c1 was read as Pyk2 oligo antag inactive, bCat KO growth inactive and HCT116 PTEN-null inactive.
For CCOc1ccc(-c2nn3c(-c4ccccc4)nnc3s2)cc1 the results were Lung fibro prol inactive, Pyk2 oligo antag inactive, H69AR growth 86K inactive, HUVEC inhibit 19, bCat KO growth inactive and HCT116 PTEN-null inactive.
`CC(C)COc1ccc(CSCCNC(=S)Nc2ccccc2)cc1` gave Pyk2 oligo antag inactive, bCat KO growth inactive and HCT116 PTEN-null inactive.
Screening COc1ccc(-n2c(SCC(=O)Nc3cc(C)on3)nc3c(c2=O)SCC3)cc1 returned Lung fibro prol inactive, H69AR growth 86K inactive, HUVEC inhibit inactive, bCat KO growth inactive and HCT116 PTEN-null inactive.
Screening CC1=C(C(=O)Nc2ccc(C)cc2C)C(c2ccc(C)o2)NC(=S)N1 (stereo not given) returned bCat KO growth inactive and HCT116 PTEN-null inactive.
Screening Cc1cc(NC(=O)CSc2nc(-c3cccs3)cc(C(F)(F)F)n2)no1 returned Lung fibro prol inactive, Pyk2 oligo antag inactive, H69AR growth 86K 29, HUVEC inhibit inactive, bCat KO growth inactive and HCT116 PTEN-null inactive.
For C=CCn1nc([N+](=O)[O-])nc1Sc1cccc2cccnc12 the results were bCat KO growth 2.1 and HCT116 PTEN-null 1.8.
For COc1ccc(C2C(C(=O)OC3CCCCC3)=C(C)Nc3nnnn32)c(OC)c1OC (stereo not given) the results were Lung fibro prol inactive, H69AR growth 86K 7.3, HUVEC inhibit inactive, bCat KO growth inactive and HCT116 PTEN-null inactive.
For Nc1nc2ccc(O)cc2s1 the results were Pyk2 oligo antag inactive, H69AR growth 86K 18, HUVEC inhibit inactive, bCat KO growth inactive and HCT116 PTEN-null inactive.
C=CCNC(=O)/C(C#N)=C/c1ccc(OS(=O)(=O)c2ccc(C)cc2)c(OC)c1 was read as bCat KO growth inactive and HCT116 PTEN-null inactive.
